Measurements reported in BindingDB's records for doi:10.1021/jm000285q (Merck Research Laboratories, 2000).

Target: Insulin receptor (Homo sapiens, UniProt P06213)
Assay: Activation of human insulin receptor tyrosine kinase (IRTK)
Outline: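 CHO cells stably transfected with human insulin receptor, plated 150 000 cells/well for 24 h, serum-starved 2 h, then exposed to compound 20 min at 37 °C. Lysate IR captured on anti-IR antibody wells (16 h, 4 °C), kinase reaction 40 min at 25 °C, radioactivity on phosphocellulose filters. Activity as % of maximal response to 100 nM insulin.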

Sequence of Insulin receptor (P06213 28-758 limits assumed): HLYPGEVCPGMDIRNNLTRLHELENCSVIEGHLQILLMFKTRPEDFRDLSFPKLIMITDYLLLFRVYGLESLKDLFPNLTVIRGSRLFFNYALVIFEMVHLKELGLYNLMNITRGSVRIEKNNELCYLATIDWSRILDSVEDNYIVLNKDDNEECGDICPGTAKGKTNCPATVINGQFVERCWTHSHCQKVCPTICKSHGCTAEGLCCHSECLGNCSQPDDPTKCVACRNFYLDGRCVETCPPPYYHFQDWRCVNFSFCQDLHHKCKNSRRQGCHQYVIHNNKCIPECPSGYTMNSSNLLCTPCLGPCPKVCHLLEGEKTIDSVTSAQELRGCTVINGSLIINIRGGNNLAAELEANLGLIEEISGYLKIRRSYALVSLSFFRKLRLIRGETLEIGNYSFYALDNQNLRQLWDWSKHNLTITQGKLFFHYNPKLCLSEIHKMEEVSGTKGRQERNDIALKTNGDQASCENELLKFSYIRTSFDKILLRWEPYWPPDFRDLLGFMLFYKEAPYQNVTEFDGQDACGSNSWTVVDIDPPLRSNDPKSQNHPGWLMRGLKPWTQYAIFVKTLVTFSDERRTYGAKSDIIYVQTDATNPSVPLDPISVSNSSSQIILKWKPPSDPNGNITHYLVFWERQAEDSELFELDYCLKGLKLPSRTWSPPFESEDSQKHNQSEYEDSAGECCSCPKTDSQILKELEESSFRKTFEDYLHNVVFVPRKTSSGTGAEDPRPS
Sequence of Insulin receptor (P06213 763-1382 limits assumed): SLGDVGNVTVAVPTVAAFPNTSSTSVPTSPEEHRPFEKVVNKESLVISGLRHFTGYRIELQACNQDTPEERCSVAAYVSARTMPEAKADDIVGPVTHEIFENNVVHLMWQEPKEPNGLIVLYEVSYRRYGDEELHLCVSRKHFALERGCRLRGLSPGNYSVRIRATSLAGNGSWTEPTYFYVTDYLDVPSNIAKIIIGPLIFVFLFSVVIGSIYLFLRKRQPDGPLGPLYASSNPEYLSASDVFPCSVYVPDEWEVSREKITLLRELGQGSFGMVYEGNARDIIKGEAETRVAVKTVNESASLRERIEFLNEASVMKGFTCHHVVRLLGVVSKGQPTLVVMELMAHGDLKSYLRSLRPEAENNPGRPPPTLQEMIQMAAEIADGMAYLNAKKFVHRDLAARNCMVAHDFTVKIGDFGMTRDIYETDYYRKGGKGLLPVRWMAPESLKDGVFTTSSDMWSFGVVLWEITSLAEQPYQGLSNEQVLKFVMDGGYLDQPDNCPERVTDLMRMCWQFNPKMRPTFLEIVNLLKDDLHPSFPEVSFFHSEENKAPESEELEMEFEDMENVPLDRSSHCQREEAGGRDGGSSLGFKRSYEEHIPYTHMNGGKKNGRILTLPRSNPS

| EC50 [nM] | SMILES |
| --- | --- |
| 300 | Cn1cc(C2C(=O)C(=O)C(c3ccccc3)C(=O)C2=O)c2ccccc21 (configuration not stated) [2,5-Dihydroxy-3-(1-methyl-1H-indol-3-yl)-6-phenyl-[1,4]benzoquinone] |
| 300 | O=C1C(=O)C(c2c[nH]c3ccccc23)C(=O)C(=O)C1c1ccccc1 (configuration not stated) [2,5-Dihydroxy-3-(1H-indol-3-yl)-6-phenyl-[1,4]benzoquinone] |
